TbHK1 inh – blocks Trypanosoma brucei hexokinase 1 activity | inhibition, % at 10 µM | recombinant TbHK1, G6PDH-coupled NADH A340 | 0.11% of 220,000 active;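 active means inhibition of 50% or more in the single-dose primary screen; inactive means inhibition below 50%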
PGE2 EP2 inh – EP2 receptor (human) inhibition. inhibition, % at 25 µM. P43116. C6 glioma cells expressing human EP2, cAMP TR-FRET; cells stimulated with saturating PGE2. AID 1422. 0.52% of 260,000 active;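 active means percent inhibition above 40 after rounding to a whole number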;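 further: rat C6 glioma host cells with rolipram phosphodiesterase inhibitor present; the protocol text gives 20 µM as final concentration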
Target sequence (P43116 whole entry, looked up): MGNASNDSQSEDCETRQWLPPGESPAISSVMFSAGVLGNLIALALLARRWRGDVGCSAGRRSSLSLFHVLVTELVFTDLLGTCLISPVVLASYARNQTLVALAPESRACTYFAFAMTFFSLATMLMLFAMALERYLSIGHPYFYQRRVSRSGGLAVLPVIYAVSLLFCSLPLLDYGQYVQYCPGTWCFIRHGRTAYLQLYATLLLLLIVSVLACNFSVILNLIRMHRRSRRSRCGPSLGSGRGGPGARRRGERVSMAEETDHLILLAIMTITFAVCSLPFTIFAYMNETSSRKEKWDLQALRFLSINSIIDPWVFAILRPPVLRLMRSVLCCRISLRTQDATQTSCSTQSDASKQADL
HKDC1 inhibitor – HKDC1 (human) hexokinase inhibition | inhibition, % at 20 µM | AID 493160 | Q2TB90 | 0.16% of 340,000 active | recombinant HKDC1, G6PDH/diaphorase resazurin coupled fluorescence;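 active means inhibition above about 35% when tested at 20 µM, limit read from the data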;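 further: plate controls were DMSO wells with enzyme for no effect and DMSO wells lacking enzyme for full effect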
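test system = in-house recombinant HK5 (HKDC1) enzyme | amount = HKDC1 at 5 µg/mL | control set = DMSO-enzyme wells negative, buffer-substituted wells positive | compound = one dose of 20 µM, 1% DMSO | schedule = reaction time 90 min, room temperature, protected from light | technique = resorufin fluorescence at 613 nm | reagent = glucose with 1 mM ATP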
PHOSPHO1 inh – inhibitors of human PHOSPHO1 phosphatase. 1.1% of 290,000 active. AID 1565. recombinant PHOSPHO1, absorbance phosphatase assay. inhibition, % at 13.3 µM. Q8TCT1; in the data active means inhibition above about 60%
Target sequence (Q8TCT1 whole entry, looked up): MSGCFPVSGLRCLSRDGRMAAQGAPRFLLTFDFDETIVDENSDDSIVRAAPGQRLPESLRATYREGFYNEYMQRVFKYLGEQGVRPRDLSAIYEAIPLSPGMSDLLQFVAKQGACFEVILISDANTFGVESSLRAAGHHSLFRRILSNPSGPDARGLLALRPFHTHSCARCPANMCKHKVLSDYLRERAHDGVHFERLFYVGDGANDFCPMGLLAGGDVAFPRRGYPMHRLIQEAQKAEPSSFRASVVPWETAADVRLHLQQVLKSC
PfGluPho inh – PfG6PD (Plasmodium falciparum) enzyme inhibition; PfGluPho enzyme, NADPH resazurin-diaphorase fluorescence; inhibition, % at 20 µM; 0.78% of 350,000 active; AID 504690;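 active means inhibition reaching at least a set limit at 20 µM in the primary screen, cut at about 59% in these data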;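 further: 0% = DMSO wells with substrate and 100% = DMSO wells lacking glucose-6-phosphate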
EP2 modulator – EP2 receptor (human) modulation; P43116; EP2-expressing cells, cAMP HTRF FRET, PGE2 co-stimulation; induction, % at 25 µM; 0.83% of 260,000 active; AID 940;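 active means compounds whose cAMP rise, as percent of the full-agonist control response, exceeds 60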;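 further: rat C6 glioma line stably carrying human EP2 under a CMV promoter; the protocol text gives 20 µM as final concentration; 100% = response of wells given 1 µM PGE2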
PfGluPho conf – PfG6PD inhibition, single-dose confirmed. shares compounds with PfGluPho inh. recombinant PfGluPho, NADPH-diaphorase-resazurin fluorescence. inhibition, % at 20 µM. 34% of 2,400 active. AID 504753;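 active means inhibition of at least 50% at 20 µM in any single replicate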;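 further: 0% = DMSO with substrate and 100% = DMSO lacking glucose-6-phosphate substrate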
Diaphorase 10uM – inhibits diaphorase or oxidizes, flagging false PfG6PD hits; shares compounds with PfGluPho inh; diaphorase-coupled resazurin reduction, fluorescence, NADPH 10 uM; inhibition, % at 20 µM; 39% of 820 active;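 active means average inhibition reaching 50% or more with the compound at 20 µM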;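 further: resorufin red fluorescence formed as diaphorase reduces resazurin using NADPH; 0% = DMSO with enzyme and 100% = DMSO without enzyme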
Diaph ctr 30uM – inhibits diaphorase or oxidizes, flagging false PfG6PD hits | 29% of 820 active | shares compounds with PfGluPho inh | Diaphorase/resazurin coupled assay, resorufin fluorescence, 30 uM NADPH | inhibition, % at 20 µM;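 active means inhibition averaging 50% or more, tested at 20 µM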;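 further: 0% = DMSO with enzyme and 100% = DMSO wells lacking diaphorase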
An asterisk follows results filed as active; . = no result shown; ! = a repeat was not active. This is a sample that favours compounds with a hit; in the whole collection about 2.5% have one here.

SMILES	TbHK1 inh	PGE2 EP2 inh	HKDC1 inhibitor	PHOSPHO1 inh	PfGluPho inh	EP2 modulator	PfGluPho conf	others
C[C@]12CC[C@@H](O)C[C@H]1CCc1ccccc12	.	12	.	.	.	-2	.
CCN(CC)Cc1cc(Nc2c3ccccc3nc3c4ccccc4n(C)c23)cc(CN(CC)CC)c1O	.	.	20	.	80*	.	28
C[C@]12CC[C@@H]3c4cc(O)c(O)cc4CC[C@H]3[C@@H]1CC[C@@H]2O	.	23	-6	28	97*	-19	86*	Diaphorase 10uM=28;Diaph ctr 30uM=14
CC(=O)c1ccc(NC(=S)Nc2cccc3cnccc23)cc1	-20	9	8	30	64*	-28	-6
Cc1sc2ncnc(SCC(=O)N3c4ccccc4Sc4ccc(Cl)cc43)c2c1C	-7	8	-5	0	11	3	.
Cn1cc(S(=O)(=O)CC(=O)N2CCc3ccccc32)c2ccccc21	1	12	1	-19	74*	16	53*	Diaphorase 10uM=49;Diaph ctr 30uM=46
Cn1c2ccccc2c(=O)c2cc(C#Cc3ccc(N)cc3)ccc21	.	.	-2	15	79*	.	42
COc1cc(/C=C2\C(=O)NN(c3ccc(Cl)cc3)C2=O)cc(OC)c1OC	.	18	.	.	.	-87	.
Oc1c(Br)cc(/C=N/Nc2nncc3ccccc23)cc1Br	.	.	10	23	63*	.	-11
CCC(=O)Nc1nc(C)c(-c2csc(Nc3cccc(C(=O)O)c3)n2)s1	-7	28	-10	58	16	7	.
Cc1c(C(=O)Nc2nc(-c3ccccn3)cs2)oc2ccccc12	.	.	-6	.	62*	.	25
COc1ccc(CCNCCC(c2ccccc2)c2ccccc2)cc1OC	.	.	.	.	-6	.	.
CSc1ncc(C(=O)Nc2cnn(Cc3ccc(F)cc3)c2)cn1	.	5	.	.	.	-45	.
CCCCCC(=O)NC(NC(=S)NC1CCS(=O)(=O)C1)C(Cl)(Cl)Cl (stereo not given)	4	9	-11	-1	63*	16	0
COc1cc(SC)ccc1C(=O)Nc1ccc(C)cc1	0	10	-10	32	61*	11	22
CC[C@H](Cn1nc(-c2cccs2)ccc1=O)NC(=O)C1CC1	.	.	.	.	.	-29	.
COC(=O)c1ccc(C(=O)OC)c(NC(=O)CN2CCC(C)CC2)c1	-11	5	-1	-78	-5	27	.
CCOC(=O)c1sc2nc(N3CCCC3)c3c(c2c1N)CC(C)(C)OC3	-1	6	2	55	-3	34	.
CC(=O)N1CCN(C(=O)Cn2nc3c(C)cc4ccccc4n3c2=O)CC1	.	6	.	.	.	-59	.
Cc1ccc(Cl)cc1NC(=O)c1cc2ccccc2cc1O	-31	24	-2	60	61*	-10	4
O=C(O)c1ccc(-n2cc(-c3cc4ccccc4oc3=O)[nH]c2=S)cc1	-11	8	-7	28	61*	-73	25
COCCn1c(SCC(=O)Nc2cccc(F)c2)nnc1-c1ccoc1C	.	9	.	.	.	-2	.
CCN=c1scc(C)n1/N=C/c1ccc(O)c(O)c1O	9	4	18	-1	80*	-16	72*	Diaphorase 10uM=25;Diaph ctr 30uM=37
CCOc1ccc(NC(=O)COC(=O)C2CC(=O)N(c3ccccc3)C2)cc1 (stereo not given)	.	16	.	.	.	2	.
O=C(CN1C(=O)NC(c2ccccc2)(c2ccccc2)C1=O)N1CCN(c2ccc(F)cc2)CC1	.	.	7	.	-7	.	.
SMILES	TbHK1 inh	PGE2 EP2 inh	HKDC1 inhibitor	PHOSPHO1 inh	PfGluPho inh	EP2 modulator	PfGluPho conf	others
O=C1c2c(O)ccc(O)c2C(=O)c2c(NCCNCCO)ccc(NCCNCCO)c21	.	17	4	.	62*!	12	11
Cc1cc(C)c2c(N)c(C(=O)C(C)(C)C)sc2n1	-7	8	7	48	12	-1	.
Cc1ccc(C(=O)Nc2nnc(S(=O)(=O)N3CCC(C)CC3)s2)cc1	.	.	0	26	84*	.	50*	Diaphorase 10uM=33;Diaph ctr 30uM=38
CCOC(=O)c1sc(NC(=O)C(C)C)c(C#N)c1C	-5	15	-18	-67	68*	13	34
COc1cccc(C(=O)Nc2sc3c(c2C(=O)O)CCCC3)c1	.	.	7	42	88*	.	41
Cc1ccc(S(=O)(=O)N2CCCOC2CNC(=O)C(=O)NCCCn2ccnc2)cc1 (stereo not given)	-4	7	-12	-5	22	-3	.
O=C1/C(=C/Nc2ccc3c(c2)OCO3)CCc2ccccc21	15	12	35	18	88*	36	41
Cc1ccc(S(=O)(=O)N2C[C@H]3n4c(=O)ccc(=O)n4C[C@H](OC(=O)NCc4ccccc4)[C@@]3(O)C2)cc1	.	.	.	.	2	.	.
O=C1c2ccccc2C(Nc2ccc3c(c2)OCO3)N1Cc1ccco1 (stereo not given)	0	7	7	-7	61*	30	39
CCS(=O)(=O)N1CCN(c2ccc([N+](=O)[O-])c(NC(C)c3ccccc3)c2)CC1 (stereo not given)	-6	7	9	22	78*	-3	54*	Diaphorase 10uM=34;Diaph ctr 30uM=24
Cc1nnc(SCc2nc3scc(-c4ccccc4)c3c(=O)[nH]2)s1	-13	9	-3	25	60*	1	34
CCCCC(=O)O[C@H]1CCC2C3CCc4cc(O)ccc4C3CC[C@@]21C (stereo not given in full)	.	8	.	.	.	19	.
O=C(NC(=S)Nc1ccc(S(=O)(=O)Nc2nccs2)cc1)c1ccccc1	5	8	0	10	-28	-101	.
COCCn1nnnc1CN(Cc1cc2ccc(OC)cc2[nH]c1=O)CC1CCCO1 (stereo not given)	.	8	.	.	.	1	.
Cc1nc2c(ccc3nc(NC(=O)c4ccc5c(c4)OCCO5)sc32)s1	-15	27	18	3	55	-19	.
CCCCC1C(=O)N(c2ccccc2)N(c2ccc(O)cc2)C1=O (stereo not given)	.	21	-2	.	78*	-30	54*	Diaphorase 10uM=-26;Diaph ctr 30uM=-36
COc1cccc(C2=Nc3cccc4cccc(c34)N2)c1	-24	7	18	-26	73*	5	38

Screening data: PubChem BioAssay, several laboratories
